Experimental data reported in ChEMBL document CHEMBL4715681, “Targeting miRNA by tunable small molecule binders: peptidic aminosugar mediated interference in miR-21 biogenesis reverts epithelial to mesenchymal transition” (Medchemcomm, 2018).
Values after ≈ are worked out from the molar mass of the structure shown. Values joined by “and” are separate entries in the source; they are usually repeats but may differ in a detail not shown here. Equal entries are not always repeated. Active and inactive are the calls of the source. No cut-off for these calls is given here.

Key:
[1] = system: microRNA 21; assay: Displacement of F-neo from premature miRNA21 (unknown origin) at 100 nM by fluorescence assay relative to control; type: nucleic-acid assay
Method in brief: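 Competition fluorescence: pre-miR21 (12.5 nM, annealed 75→25 °C at 1 °C/min) complexed with 100 nM F-neo in 10 mM phosphate, 25 mM KCl, 0.05 mM EDTA, pH 6.5. Test agent added at 100 nM. Emission read at ex 485/em 525 nm. Percent binding = (I−Ic)×100/(Ineo−Ic), referenced to 100 nM kanamycin; duplicate controls.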

[2] = system: Escherichia coli; assay: Antibacterial activity against Escherichia coli ATCC 25922 assessed as reduction in bacterial growth at 64 uM incubated for 15 to 20 hrs by broth microdilution method relative to control; type: functional; conditions: time 15-20 hrs, read-out: GI
[3] = system: Staphylococcus aureus; assay: Antibacterial activity against Staphylococcus aureus ATCC 25923 assessed as reduction in bacterial growth at 64 uM incubated for 15 to 20 hrs by broth microdilution method relative to control; type: functional; conditions: time 15-20 hrs, read-out: GI
[4] = system: Staphylococcus aureus; assay: Antibacterial activity against methicillin-resistant Staphylococcus aureus ATCC 1960649 assessed as reduction in bacterial growth at 64 uM incubated for 15 to 20 hrs by broth microdilution method relative to control; type: functional; conditions: time 15-20 hrs; for inhibition of growth at 64 µM: read-out: GI
[5] = system: Pseudomonas aeruginosa; assay: Antibacterial activity against Pseudomonas aeruginosa ATCC 27853 assessed as reduction in bacterial growth at 12.5 uM incubated for 15 to 20 hrs by broth microdilution method relative to control; conditions: time 15-20 hrs
[6] = biological target: microRNA 21; assay: Displacement of F-neo from premature miRNA21 (unknown origin) by fluorescence assay; type: nucleic-acid assay
[7] = system: MCF7; assay: Antiproliferative activity against human MCF7 cells assessed as reduction in Ki67 expression at 5 uM incubated for 48 hrs by fluorescence microscopy; type: functional, cell-based
Method in brief: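 MCF7 cells seeded on coverslips (8x10⁴ per well) and grown 24 h at 37 °C, 5% CO₂, then treated 48 h at 5 μM; untreated and kanamycin controls. Fixed in 3% paraformaldehyde, permeabilized with 0.2% Triton X-100, blocked with 0.5% BSA. Stained with anti-Ki67 (1:1000, overnight) and Alexa Fluor 488 secondary (1:2000, 2 h). Nuclear speckles imaged.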

[8] = system: Escherichia coli; assay: Antibacterial activity against Escherichia coli ATCC 25922 assessed as reduction in bacterial growth incubated for 15 to 20 hrs by broth microdilution method; type: functional; conditions: time 15-20 hrs
Method in brief: (§1)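 MIC by CLSI broth microdilution on exponential-phase cultures, in triplicate. Compound stocks were made at 10× final in 10% DMSO and added to the bacterial suspension (about 3 x 10⁵ cells/mL in cation-adjusted Mueller-Hinton broth). Final concentrations were 2-fold serial dilutions from 50 μM to 0.78 μM. Plates were incubated humidified at 37°C for 15-20 h, growth was read as absorbance at 595 nm, and % inhibition was averaged from the triplicates.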

[9] = system: Staphylococcus aureus; assay: Antibacterial activity against Staphylococcus aureus ATCC 25923 assessed as reduction in bacterial growth incubated for 15 to 20 hrs by broth microdilution method; type: functional; conditions: time 15-20 hrs; method in brief: as §1
[10] = system: Pseudomonas aeruginosa; assay: Antibacterial activity against Pseudomonas aeruginosa ATCC 27853 assessed as reduction in bacterial growth incubated for 15 to 20 hrs by broth microdilution method; type: functional; conditions: time 15-20 hrs
Method in brief: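 CLSI broth microdilution on exponential-phase bacteria, ~3 x 10⁵ cells/mL in cation-adjusted Mueller-Hinton broth. Serial 2-fold dilutions give final 50 to 0.78 μM from 10x stocks in 10% DMSO. Incubated 15-20 h at 37°C, humidified. Growth read at 595 nm; percent inhibition averaged from triplicates to give MIC.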

[11] = system: Staphylococcus aureus; assay: Antibacterial activity against methicillin-resistant Staphylococcus aureus ATCC 1960649 assessed as reduction in bacterial growth incubated for 15 to 20 hrs by broth microdilution method; type: functional; conditions: time 15-20 hrs; method in brief: as §1
[12] = system: Pseudomonas aeruginosa; assay: Antibacterial activity against Pseudomonas aeruginosa ATCC 27853 assessed as reduction in bacterial growth at 64 uM incubated for 15 to 20 hrs by broth microdilution method relative to control; type: functional; conditions: time 15-20 hrs, read-out: GI
[13] = system: microRNA 21; assay: Inhibition of premature miRNA-21 (unknown origin) transfected in human MCF7 cells assessed as reduction of maturation of pre-miRNA21 at 5 uM incubated for 48 hrs by qPCR analysis; type: cell-based
Method in brief: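 MCF7 cells treated 48 h at 5 μM, as for the Western blots. Total RNA extracted with TRIzol and DNase-treated; 400-500 ng polyadenylated and reverse-transcribed with oligo(dT) adaptor. SYBR qPCR run in triplicate for mature miR21, normalized to U6 snRNA, fold change by 2^-ΔΔCt.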

[14] = system: microRNA 21; assay: Inhibition of premature miRNA-21 (unknown origin) transfected in human MCF7 cells assessed as increase in PTEN expression at 5 uM incubated for 48 hrs by Western blot analysis; type: cell-based
Method in brief: (§2)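 MCF7 cells seeded at 4x10⁴/well, treated 24 h later at 5 μM for 48 h. Controls: antisense LNA transfected at 50 nM, kanamycin forms, streptomycin, untreated. Lysates (40 µg protein) run on SDS-PAGE and blotted to PVDF. Probed with PDCD4 or PTEN (1:1000) plus GAPDH (1:2000) antibodies overnight at 4 °C, then HRP secondary and ECL; bands quantified as fold change versus controls.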

[15] = system: microRNA 21; assay: Inhibition of premature miRNA-21 (unknown origin) transfected in human MCF7 cells assessed as increase in PDCD4 expression at 5 uM incubated for 48 hrs by Western blot analysis; type: cell-based; method in brief: as §2
[16] = biological target: microRNA 21; assay: Binding affinity to pre-miRNA21 (unknown origin) by […]; type: nucleic-acid assay
Method in brief: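 Bio-layer interferometry (Octet RED96) with immobilized pre-miR21. Analytes run at 8-128 nM in 10 mM HEPES, 50 mM NaCl, 0.05% Tween20. Association 5 min, dissociation 10 min; regeneration in 50 mM NaOH, 1 M NaCl. KD derived from the binding curves.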

[17] = Cytotoxicity against human MCF7 cells assessed as reduction cell viability at 2.5 to 5 uM incubated for 24 hrs by MTT assay; type: cell-based; conditions: dose 2.5-5 µM, read-out: INH
Method in brief: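 MTT assay in MCF7 cells seeded at 8000/well and treated 24 h after seeding at 0, 2.5, 5, 7.5 and 10 μM, in triplicate. After 24 h exposure, MTT (0.5 mg/ml) added for 4 h at 37 °C. Crystals dissolved in DMSO and absorbance read at 570 nm to give percent viable cells.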

[18] = system: MCF7; assay: Antimigratory activity in human MCF7 cells assessed as […] at 5 uM incubated for 48 hrs by imaging analysis relative to control; type: functional
Method in brief: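 MCF-7 cells seeded densely and grown to confluence, then scratched with a pipette tip and washed with PBS. Treated at 5μM alongside an untreated well. Wound images quantified in ImageJ; three biological replicates, error bars ± S.D.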

[19] = system: MCF7; assay: Inhibition of epithelial-mesenchymal transition in human MCF7 cells increase in E-cadherin expression at 5 uM incubated for 48 hrs by inverted fluorescence microscopy
[20] = system: Escherichia coli; assay: Antibacterial activity against Escherichia coli ATCC 25922 assessed as reduction in bacterial growth at 12.5 uM incubated for 15 to 20 hrs by broth microdilution method relative to control; conditions: time 15-20 hrs
[21] = system: Staphylococcus aureus; assay: Antibacterial activity against Staphylococcus aureus ATCC 25923 assessed as reduction in bacterial growth at 12.5 uM incubated for 15 to 20 hrs by broth microdilution method relative to control; conditions: time 15-20 hrs

## CN[C@@H]1[C@H](O[C@H]2[C@H](O[C@H]3[C@H](O)[C@@H](O)[C@H](N=C(N)N)[C@@H](O)[C@@H]3N=C(N)N)O[C@@H](C)[C@]2(O)C=O)O[C@@H](CO)[C@H](O)[C@H]1O
[1]
  inhibition: 107%

## N=C(N)NCCC[C@H](NC(=O)CCC(=O)NC[C@H]1O[C@H](O[C@@H]2[C@@H](O)[C@H](O[C@H]3O[C@H](CN)[C@@H](O)[C@H](O)[C@H]3O)[C@@H](N)C[C@H]2N)[C@H](O)[C@@H](N)[C@@H]1O)C(=O)N[C@@H](CS)C(N)=O
[2]
  inhibition of growth at 64 µM: 13%
[3]
  inhibition of growth at 64 µM: 20%
[4]
  inhibition of growth at 64 µM: 25%
[5]
  growth inhibition (GI): inactive

## NC[C@H]1O[C@H](O[C@H]2[C@H](O)[C@@H](O[C@H]3O[C@H](CO)[C@@H](O)[C@H](N)[C@H]3O)[C@H](N)C[C@@H]2N)[C@H](O)[C@@H](O)[C@@H]1O [KANAMYCIN]
[6]
  IC50: 1100 nM
[1]
  inhibition: 107% and 100%
[7]
  inhibition: inactive
[8]
  MIC: 4 µM (≈ 1.94 µg/mL)
[9]
  MIC: 4 µM (≈ 1.94 µg/mL)
[10]
  MIC: > 256 µM
[11]
  MIC: > 256 µM
[2]
  inhibition of growth at 64 µM: 100%
[3]
  inhibition of growth at 64 µM: 100%
[12]
  inhibition of growth at 64 µM: 11%
[4]
  inhibition of growth at 64 µM: 41%

## NC[C@H]1O[C@H](O[C@H]2[C@H](O)[C@@H](O[C@H]3O[C@H](CNC(=O)CCC(=O)N[C@@H](Cc4ccccc4)C(=O)N[C@@H](CS)C(N)=O)[C@@H](O)[C@H](N)[C@H]3O)[C@H](N)C[C@@H]2N)[C@H](O)[C@@H](O)[C@@H]1O
[1]
  inhibition: 140%
[13]
  inhibition: Active
[14]
  inhibition: Active
[15]
  inhibition: Active
[16]
  Kd: 43.6 nM
[17]
  cytotoxicity at 24 h, up to 5 µM: 2%
[18]
  Activity: >50%
[4]
  inhibition of growth at 64 µM: 22%
[19]
  inhibition: Active
[20]
  growth inhibition (GI): inactive
[21]
  growth inhibition (GI): inactive
[5]
  growth inhibition (GI): inactive

## NC[C@H]1O[C@H](O[C@H]2[C@H](O)[C@@H](O[C@H]3O[C@H](CNC(=O)CCC(=O)N[C@@H](Cc4ccc(O)cc4)C(=O)N[C@@H](CS)C(N)=O)[C@@H](O)[C@H](N)[C@H]3O)[C@H](N)C[C@@H]2N)[C@H](O)[C@@H](O)[C@@H]1O
[1]
  inhibition: 133%
[7]
  inhibition: Active
[3]
  inhibition of growth at 64 µM: 34%
[4]
  inhibition of growth at 64 µM: 38%
[20]
  growth inhibition (GI): inactive
[5]
  growth inhibition (GI): inactive

## C[C@@H](O)[C@H](NC(=O)[C@H](CCCNC(=N)N)NC(=O)CCC(=O)NC[C@H]1O[C@H](O[C@@H]2[C@@H](O)[C@H](O[C@H]3O[C@H](CN)[C@@H](O)[C@H](O)[C@H]3O)[C@@H](N)C[C@H]2N)[C@H](O)[C@@H](N)[C@@H]1O)C(N)=O
[1]
  inhibition: 131%
[4]
  growth inhibition (GI): inactive
[20]
  growth inhibition (GI): inactive
[21]
  growth inhibition (GI): inactive
[5]
  growth inhibition (GI): inactive

## NC[C@H]1O[C@H](O[C@H]2[C@H](O)[C@@H](O[C@H]3O[C@H](CNC(=O)CCC(=O)N[C@@H](Cc4ccc(O)cc4)C(=O)N[C@@H](CC(=O)O)C(N)=O)[C@@H](O)[C@H](N)[C@H]3O)[C@H](N)C[C@@H]2N)[C@H](O)[C@@H](O)[C@@H]1O
[1]
  inhibition: 5%
[13]
  inhibition: Active
[15]
  inhibition: Active
[4]
  growth inhibition (GI): inactive
[20]
  growth inhibition (GI): inactive
[21]
  growth inhibition (GI): inactive
[5]
  growth inhibition (GI): inactive

## N=C(N)NCCC[C@H](NC(=O)[C@H](CCCNC(=N)N)NC(=O)CCC(=O)NC[C@H]1O[C@H](O[C@@H]2[C@@H](O)[C@H](O[C@H]3O[C@H](CN)[C@@H](O)[C@H](O)[C@H]3O)[C@@H](N)C[C@H]2N)[C@H](O)[C@@H](N)[C@@H]1O)C(N)=O
[1]
  inhibition: 137%
[13]
  inhibition: Active
[15]
  inhibition: Active
[16]; dose 16.0 nM
  Activity: Active
[2]
  inhibition of growth at 64 µM: 25%
[3]
  inhibition of growth at 64 µM: 29%
[12]
  inhibition of growth at 64 µM: 11%
[4]
  inhibition of growth at 64 µM: 30%
